Tests used:
Triticum aestivum = experiment: Toxicity in Triticum aestivum (wheat) plant assessed as inhibition at 150 g/hectare; format: organism-based; conditions: in vivo
How it was run: (§1)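 For crop selectivity, conventional crop varieties were planted in 12 cm diameter plots and given a postemergence treatment at 150 g ai/ha. Injury was scored as percent inhibition, with 0–10% classed as safe to the crop.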

Brassica napus = experiment: Toxicity in Brassica napus (oilseed rape) assessed as inhibition at 150 g/hectare; format: functional; how it was run: as §1
Gossypium hirsutum = experiment: Toxicity in Gossypium hirsutum (cotton) plant assessed as inhibition at 150 g/hectare; format: organism-based; conditions: in vivo; how it was run: as §1
Glycine max = experiment: Toxicity in Glycine max (soybean) plant assessed as inhibition at 150 g/hectare; format: organism-based; conditions: in vivo; how it was run: as §1
Zea mays = experiment: Toxicity in Zea mays (maize) plant assessed as inhibition at 150 g/hectare; format: organism-based; conditions: in vivo; how it was run: as §1
Oryza sativa = experiment: Toxicity in Oryza sativa (rice) plant assessed as inhibition at 150 g/hectare; format: organism-based; conditions: in vivo; how it was run: as §1
Eclipta prostrata [1] = experiment: Post-emergence herbicidal activity against Eclipta prostrata assessed as inhibition at 75 g/hectare treated at two-leaf stage by green house assay; format: functional
How it was run: (§2)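 Greenhouse postemergence spray of diluted formulation solutions onto broadleaf weeds at the two-leaf stage. Primary screen at 150 g ai/ha, with selected compounds retested at 75 and 37.5 g ai/ha. Abutilon was tested at 150 g ai/ha only. Read-out is percent herbicidal damage relative to an untreated control.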

Eclipta prostrata [2] = experiment: Post-emergence herbicidal activity against Eclipta prostrata assessed as inhibition at 37.5 g/hectare treated at two-leaf stage by green house assay; format: functional; how it was run: as §2
Amaranthus retroflexus [3] = experiment: Post-emergence herbicidal activity against Amaranthus retroflexus assessed as inhibition at 37.5 g/hectare treated at two-leaf stage by green house assay; format: functional; how it was run: as §2
Amaranthus retroflexus [4] = experiment: Post-emergence herbicidal activity against Amaranthus retroflexus assessed as inhibition at 75 g/hectare treated at two-leaf stage by green house assay; format: functional; how it was run: as §2
Brassica juncea [5] = experiment: Post-emergence herbicidal activity against Brassica juncea assessed as inhibition at 75 g/hectare treated at two-leaf stage by green house assay; format: functional; how it was run: as §2
Brassica juncea [6] = experiment: Post-emergence herbicidal activity against Brassica juncea assessed as inhibition at 37.5 g/hectare treated at two-leaf stage by green house assay; format: functional; how it was run: as §2
Digitaria sanguinalis [7] = experiment: Post-emergence herbicidal activity against Digitaria sanguinalis (hairy crabgrass) assessed as inhibition at 75 g/hectare treated at one-leaf stage by green house assay; format: functional
How it was run: (§3)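 Monocot weeds were sprayed postemergence in the greenhouse at the one-leaf stage with diluted formulation solutions. Primary dose was 150 g ai/ha, with follow-up doses of 75 and 37.5 g ai/ha for selected compounds. Activity is scored as percent herbicidal damage compared with an untreated control.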

Digitaria sanguinalis [8] = experiment: Post-emergence herbicidal activity against Digitaria sanguinalis (hairy crabgrass) assessed as inhibition at 37.5 g/hectare treated at one-leaf stage by green house assay; format: functional; how it was run: as §3
Setaria viridis [9] = experiment: Post-emergence herbicidal activity against Setaria viridis (green foxtail) assessed as inhibition at 75 g/hectare treated at one-leaf stage by green house assay; format: functional; how it was run: as §3
Setaria viridis [10] = experiment: Post-emergence herbicidal activity against Setaria viridis (green foxtail) assessed as inhibition at 37.5 g/hectare treated at one-leaf stage by green house assay; format: functional; how it was run: as §3
Echinochloa crus-galli [11] = experiment: Post-emergence herbicidal activity against Echinochloa crus-galli (barnyard grass) assessed as inhibition at 75 g/hectare treated at one-leaf stage by green house assay; format: functional; how it was run: as §3
Echinochloa crus-galli [12] = experiment: Post-emergence herbicidal activity against Echinochloa crus-galli (barnyard grass) assessed as inhibition at 37.5 g/hectare treated at one-leaf stage by green house assay; format: functional; how it was run: as §3
Eclipta prostrata [13] = experiment: Post-emergence herbicidal activity against Eclipta prostrata assessed as inhibition at 150 g/hectare treated at two-leaf stage by green house assay; format: functional; how it was run: as §2
Amaranthus retroflexus [14] = experiment: Post-emergence herbicidal activity against Amaranthus retroflexus assessed as inhibition at 150 g/hectare treated at two-leaf stage by green house assay; format: functional; how it was run: as §2
Brassica juncea [15] = experiment: Post-emergence herbicidal activity against Brassica juncea assessed as inhibition at 150 g/hectare treated at two-leaf stage by green house assay; format: functional; how it was run: as §2
Abutilon theophrasti = experiment: Post-emergence herbicidal activity against Abutilon theophrasti (velvetleaf) assessed as inhibition at 150 g/hectare treated at two-leaf stage by green house assay; format: functional; how it was run: as §2
Digitaria sanguinalis [16] = experiment: Post-emergence herbicidal activity against Digitaria sanguinalis (hairy crabgrass) assessed as inhibition at 150 g/hectare treated at one-leaf stage by green house assay; format: functional; how it was run: as §3
Echinochloa crus-galli [17] = experiment: Post-emergence herbicidal activity against Echinochloa crus-galli (barnyard grass) assessed as inhibition at 150 g/hectare treated at one-leaf stage by green house assay; format: functional; how it was run: as §3
Setaria viridis [18] = experiment: Post-emergence herbicidal activity against Setaria viridis (green foxtail) assessed as inhibition at 150 g/hectare treated at one-leaf stage by green house assay; format: functional; how it was run: as §3

Structure (SMILES)	inhibition (INH) (Triticum aestivum)	inhibition at 150 g/ha (Brassica napus)	inhibition (INH) (Gossypium hirsutum)	inhibition (INH) (Glycine max)	inhibition (INH) (Zea mays)	inhibition (INH) (Oryza sativa)	inhibition at 75 g/ha (Eclipta prostrata [1])	inhibition at 37.5 g/ha (Eclipta prostrata [2])	inhibition at 37.5 g/ha (Amaranthus retroflexus [3])	inhibition at 75 g/ha (Amaranthus retroflexus [4])	inhibition at 75 g/ha (Brassica juncea [5])	inhibition at 37.5 g/ha (Brassica juncea [6])	inhibition at 75 g/ha (Digitaria sanguinalis [7])	inhibition at 37.5 g/ha (Digitaria sanguinalis [8])	inhibition at 75 g/ha (Setaria viridis [9])	inhibition at 37.5 g/ha (Setaria viridis [10])	inhibition at 75 g/ha (Echinochloa crus-galli [11])	inhibition at 37.5 g/ha (Echinochloa crus-galli [12])	inhibition at 150 g/ha (Eclipta prostrata [13])	inhibition at 150 g/ha (Amaranthus retroflexus [14])	other results
CC1(C)COP(=O)(C(OC(=O)COc2ccc(Cl)cc2Cl)c2ccc(Cl)cc2Cl)OC1 (stereo not given)	0%	40%	20%	30%	10%	10%	34%	30%	20%	20%	55%	50%	0%	0%	0%	0%	0%	0%	70%	80%	inhibition at 150 g/ha (Brassica juncea [15]): 100%; inhibition at 150 g/ha (Abutilon theophrasti): 95%; inhibition at 150 g/ha (Digitaria sanguinalis [16]): 0%; inhibition at 150 g/ha (Echinochloa crus-galli [17]): 0%; inhibition at 150 g/ha (Setaria viridis [18]): 0%
CC1(C)COP(=O)(C(OC(=O)COc2ccc(Cl)cc2Cl)c2ccc(Cl)cc2)OC1 (stereo not given)	0%	40%	20%	20%	0%	10%	0%	0%	30%	50%	90%	80%	0%	0%	0%	0%	0%	0%	70%	80%	inhibition at 150 g/ha (Brassica juncea [15]): 98%; inhibition at 150 g/ha (Abutilon theophrasti): 90%; inhibition at 150 g/ha (Digitaria sanguinalis [16]): 0%; inhibition at 150 g/ha (Echinochloa crus-galli [17]): 0%; inhibition at 150 g/ha (Setaria viridis [18]): 0%

— ChEMBL document CHEMBL3044653, “Synthesis and herbicidal activity of 2-(substituted phenoxyacetoxy)alkyl-5,5-dimethyl-1,3,2-dioxaphosphinan-2-one” (J Agric Food Chem, 2012)
